The values below come from ChEMBL document CHEMBL4373712, “Bioactivatable Pseudotripeptidization of Cyclic Dipeptides To Increase the Affinity toward Oligopeptide Transporter 1 for Enhanced Oral Absorption: An Application to Cyclo(l-Hyp-l-Ser) (JBP485)” (J Med Chem, 2019).

Where a SMILES comes first, the peptide text is derived from it. [ ]: non-standard residue; d: D form. Hyp = O=C(O)[C@@H]1C[C@@H](O)CN1

In data set [1] the target is T1, Solute carrier family 15 member 1 (Homo sapiens, UniProt P46059).
T1 sequence (P46059 whole entry): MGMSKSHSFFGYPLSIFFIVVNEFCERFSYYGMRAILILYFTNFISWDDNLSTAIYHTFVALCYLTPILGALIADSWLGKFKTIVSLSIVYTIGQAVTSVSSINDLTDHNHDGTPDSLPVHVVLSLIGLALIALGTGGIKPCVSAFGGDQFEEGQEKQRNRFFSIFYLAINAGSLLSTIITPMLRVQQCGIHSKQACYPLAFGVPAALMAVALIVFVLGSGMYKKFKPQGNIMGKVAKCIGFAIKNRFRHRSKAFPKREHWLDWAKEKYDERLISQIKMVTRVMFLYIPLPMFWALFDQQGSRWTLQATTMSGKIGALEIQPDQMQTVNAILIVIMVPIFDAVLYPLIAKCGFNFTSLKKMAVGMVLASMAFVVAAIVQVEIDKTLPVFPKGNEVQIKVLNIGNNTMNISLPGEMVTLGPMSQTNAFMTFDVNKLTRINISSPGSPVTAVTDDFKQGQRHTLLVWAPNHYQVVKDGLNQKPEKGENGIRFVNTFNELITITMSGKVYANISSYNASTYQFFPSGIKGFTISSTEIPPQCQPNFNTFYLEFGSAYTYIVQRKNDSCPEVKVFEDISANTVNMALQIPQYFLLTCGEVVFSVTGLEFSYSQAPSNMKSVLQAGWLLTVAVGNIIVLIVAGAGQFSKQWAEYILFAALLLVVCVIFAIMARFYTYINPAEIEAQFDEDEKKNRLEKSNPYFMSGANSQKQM
The data set is described as follows: Substrate activity at PEPT1 in human Caco2 cells assessed as inhibition of Gly-Sar uptake by LC-MS/MS analysis. In kind it is cell-based. Summed up: (§1)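 Caco-2 cells with 0.5 mM Gly-Sar probe substrate and competitor at 0.5–50 mM. IC50 by nonlinear fitting; n=3.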

Data set [2] deals with T1, Solute carrier family 15 member 1. The data set is described as follows: Substrate activity at PEPT1 in human Caco2 cells assessed as protein-mediated drug uptake at 0.5 mM measured after 10 mins in pH 7.4 HBSS buffer by UPLC-MS/MS analysis. In kind it is ADME, cell-based. As to conditions: caco-2, pH 7.4, 10 min, 500 µM; call rule not given here. Summed up:
(§2)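 Caco-2 cells incubated 10 min with 0.5 mM compound in HBSS at pH 6.0 or pH 7.4, washed three times in ice-cold PBS pH 7.4, homogenised. Protein by DC assay; drug by UPLC-MS/MS; n=3.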

Data set [3] shares this target. The data set can be described thus: Substrate activity at PEPT1 in human Caco2 cells assessed as protein-mediated drug uptake at 0.5 mM measured after 10 mins in pH 6 HBSS buffer by UPLC-MS/MS analysis. In kind it is ADME, cell-based. As to conditions: caco-2, pH 6, 10 min, 500 µM. An outline of the steps:
as §2

Data set [4] addresses T2, Solute carrier family 15 member 1 (Rattus norvegicus, UniProt P51574).
T2 sequence (P51574 whole entry): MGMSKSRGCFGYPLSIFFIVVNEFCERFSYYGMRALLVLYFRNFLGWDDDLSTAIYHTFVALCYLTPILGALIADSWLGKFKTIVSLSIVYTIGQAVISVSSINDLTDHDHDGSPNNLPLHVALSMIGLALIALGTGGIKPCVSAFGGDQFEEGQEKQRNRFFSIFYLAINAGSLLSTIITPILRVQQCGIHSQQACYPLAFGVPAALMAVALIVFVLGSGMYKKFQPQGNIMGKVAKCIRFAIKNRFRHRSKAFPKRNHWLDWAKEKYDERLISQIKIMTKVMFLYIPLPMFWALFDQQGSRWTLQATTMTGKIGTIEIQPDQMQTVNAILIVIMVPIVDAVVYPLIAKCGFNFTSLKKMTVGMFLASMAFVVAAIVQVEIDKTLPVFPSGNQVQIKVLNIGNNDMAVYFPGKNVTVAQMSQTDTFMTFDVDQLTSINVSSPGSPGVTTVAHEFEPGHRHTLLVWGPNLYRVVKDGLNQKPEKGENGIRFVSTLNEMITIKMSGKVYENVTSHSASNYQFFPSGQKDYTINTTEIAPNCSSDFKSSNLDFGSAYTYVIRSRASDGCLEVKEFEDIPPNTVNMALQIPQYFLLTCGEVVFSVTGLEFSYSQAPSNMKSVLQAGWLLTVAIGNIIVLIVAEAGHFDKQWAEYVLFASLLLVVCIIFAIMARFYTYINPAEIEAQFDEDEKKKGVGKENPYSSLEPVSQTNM
The data set can be described thus: Ratio of compound effect for substrate activity at PEPT1 in Sprague-Dawley rat jejunum assessed as effective permeability in absence of non-metabolized PEPT1 substrate Gly-Sar to compound effect for substrate activity at PEPT1 in Sprague-Dawley rat jejunum assessed as effective permeability in presence of non-metabolized PEPT1 substrate Gly-Sar. In kind it is ADME.

Data set [5] addresses T1, Solute carrier family 15 member 1. The data set can be described thus: Substrate activity at PEPT1 in human Caco2 cells assessed as inhibition of Gly-Sar uptake measured after 10 mins by UPLC-MS/MS analysis. In kind it is cell-based. Summed up: as §1
Data set [6] in a line: Oral bioavailability in rat. In kind it is ADME, organism-based. To be noted: in vivo.
Data set [7] concerns the target T2, Solute carrier family 15 member 1. The data set is described as follows: Substrate activity at PEPT1 in Sprague-Dawley rat jejunum assessed as effective permeability at 5 mM measured after 15 to 120 mins by HPLC analysis. In kind it is ADME, tissue-based. To be noted: 5000 µM. An outline of the steps:
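In situ single-pass jejunal perfusion in fasted (12 h) male SD rats anaesthetised with urethane 1.5 g/kg i.p. About 10 cm of jejunum was perfused at 0.2 mL/min with pH 6.0 HEPES buffer containing 5 mM compound. Outflow was collected 15–120 min after steady state and assayed by HPLC. Peff was calculated from outlet/inlet concentration and volume ratios and segment radius and length.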

For orientation: Ki means a dissociation constant, usually derived from enzyme kinetics or from competition with a known ligand. A word on the IC50: it is the midpoint of a concentration-inhibition curve. Usually bioavailability stands for the share of a dose that reaches the circulation, judged against a reference dose that is usually intravenous. The low end stands for little systemic uptake, the high end for much systemic uptake. Take `O=C(O)[C@H](CO)NC(=O)[C@@H]1C[C@@H](O)CN1` (H-[Hyp]-Ser-OH): in data set [1], the Ki amounted to 2500 µM. Besides, the figures for the Drug uptake result in data set [2] and in data set [3] were “Not Active” and “Active”, respectively. Also, in data set [4], the Ratio is listed as 7.3. For the same molecule, in data set [5], the IC50 was determined as 1760 µM. The molecule further displayed a bioavailability in data set [6] of no more than 100%. In data set [7], the Peff entry is “Permeable”.
